Test results published in ChEMBL document CHEMBL1770143, “Biological evaluation of 3'-O-alkylated analogs of salacinol, the role of hydrophobic alkyl group at 3' position in the side chain on the α-glucosidase inhibitory activity” (Bioorg Med Chem Lett, 2011).

Legend:
[1] = molecular target: T1, Sucrase-isomaltase, intestinal (Rattus norvegicus, UniProt P23739); test: Inhibition of rat small intestinal sucrase after 30 mins by glucose-oxidase method
Procedure, shortened: (§1)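 Enzyme source was rat small-intestinal brush border membrane vesicles suspended in 0.1 M maleate buffer, pH 6.0. Substrate solutions, prior to mixing, were maltose 74 mM (maltase), sucrose 74 mM (sucrase) and isomaltose 7.4 mM (isomaltase). Substrate, inhibitor and enzyme were incubated at 37 °C for 30 min, then stopped by 2 min boiling. Released glucose was measured by glucose oxidase. Final DMSO was 2.5%.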

[2] = molecular target: T1, Sucrase-isomaltase, intestinal; test: Inhibition of rat small intestinal isomaltase after 30 mins by glucose-oxidase method; procedure, shortened: as §1
[3] = molecular target: T1, Sucrase-isomaltase, intestinal; test: Competitive inhibition of rat intestinal isomaltase
[4] = molecular target: T1, Sucrase-isomaltase, intestinal; test: Competitive inhibition of rat intestinal sucrase

T1 sequence (P23739 1-1013 limits assumed): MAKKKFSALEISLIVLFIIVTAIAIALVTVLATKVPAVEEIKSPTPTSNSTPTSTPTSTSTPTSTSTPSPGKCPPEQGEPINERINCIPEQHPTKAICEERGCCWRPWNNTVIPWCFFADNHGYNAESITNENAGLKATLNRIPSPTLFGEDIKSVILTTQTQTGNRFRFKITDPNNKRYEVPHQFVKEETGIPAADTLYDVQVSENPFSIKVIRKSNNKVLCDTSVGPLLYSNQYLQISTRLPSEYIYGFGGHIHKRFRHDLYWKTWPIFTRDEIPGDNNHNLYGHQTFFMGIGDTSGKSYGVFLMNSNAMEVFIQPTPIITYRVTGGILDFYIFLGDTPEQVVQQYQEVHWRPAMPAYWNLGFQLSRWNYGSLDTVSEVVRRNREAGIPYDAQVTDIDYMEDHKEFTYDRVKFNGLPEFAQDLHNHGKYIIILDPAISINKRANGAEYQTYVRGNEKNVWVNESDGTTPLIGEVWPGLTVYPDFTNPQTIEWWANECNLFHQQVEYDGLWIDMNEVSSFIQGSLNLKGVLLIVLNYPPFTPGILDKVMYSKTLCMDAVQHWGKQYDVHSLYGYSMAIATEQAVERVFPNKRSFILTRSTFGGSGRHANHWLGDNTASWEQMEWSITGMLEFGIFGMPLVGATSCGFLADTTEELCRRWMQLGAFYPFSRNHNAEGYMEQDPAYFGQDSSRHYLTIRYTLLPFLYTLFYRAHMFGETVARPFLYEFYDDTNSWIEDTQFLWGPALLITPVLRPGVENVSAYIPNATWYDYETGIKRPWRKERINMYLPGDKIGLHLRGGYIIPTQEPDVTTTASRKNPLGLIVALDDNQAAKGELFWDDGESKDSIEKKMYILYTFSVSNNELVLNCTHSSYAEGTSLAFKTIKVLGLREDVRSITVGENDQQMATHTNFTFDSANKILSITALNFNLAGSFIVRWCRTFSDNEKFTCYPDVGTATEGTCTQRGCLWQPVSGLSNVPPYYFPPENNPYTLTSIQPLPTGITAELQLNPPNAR
T1 sequence (P23739 1014-1841 limits assumed): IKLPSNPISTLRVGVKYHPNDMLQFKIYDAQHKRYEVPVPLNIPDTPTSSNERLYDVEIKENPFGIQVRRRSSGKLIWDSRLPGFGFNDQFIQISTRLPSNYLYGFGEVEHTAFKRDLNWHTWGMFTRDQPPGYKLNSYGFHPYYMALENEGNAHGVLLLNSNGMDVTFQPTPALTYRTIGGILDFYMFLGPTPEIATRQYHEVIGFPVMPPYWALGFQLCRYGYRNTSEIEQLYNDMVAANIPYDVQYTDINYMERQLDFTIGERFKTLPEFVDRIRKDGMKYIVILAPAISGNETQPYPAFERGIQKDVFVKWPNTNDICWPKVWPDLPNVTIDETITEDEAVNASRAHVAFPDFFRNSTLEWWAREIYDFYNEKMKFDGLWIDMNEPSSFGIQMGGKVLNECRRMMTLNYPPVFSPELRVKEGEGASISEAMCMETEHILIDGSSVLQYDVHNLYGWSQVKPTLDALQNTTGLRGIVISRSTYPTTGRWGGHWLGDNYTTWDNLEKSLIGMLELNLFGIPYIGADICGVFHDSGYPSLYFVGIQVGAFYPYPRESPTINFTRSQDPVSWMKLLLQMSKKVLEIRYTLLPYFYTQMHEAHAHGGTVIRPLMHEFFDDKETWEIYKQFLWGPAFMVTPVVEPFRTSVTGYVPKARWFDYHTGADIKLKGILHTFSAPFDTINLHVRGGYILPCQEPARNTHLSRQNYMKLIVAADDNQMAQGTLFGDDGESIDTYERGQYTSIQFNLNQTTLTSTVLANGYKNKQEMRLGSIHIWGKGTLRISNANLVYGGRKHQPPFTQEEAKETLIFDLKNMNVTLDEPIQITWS

| IC50 [1] [nM] | IC50 [2] [nM] | Ki [3] [nM] | Ki [4] [nM] | SMILES |
| --- | --- | --- | --- | --- |
| 460 | 390 | – | – | CO[C@@H](CO)[C@H](O)C[S+]1C[C@@H](O)[C@H](O)[C@H]1CO (single isomer, unassigned) |
| 1300 | 950 | – | – | CCCCCCCCCCCCCO[C@@H](CO)[C@H](O)C[S+]1C[C@@H](O)[C@H](O)[C@H]1CO (single isomer, unassigned) |
| – | – | 1410 | 957 | O=S(=O)([O-])O[C@@H](CO)[C@H](O)C[S@+]1C[C@@H](O)[C@H](O)[C@H]1CO [SALACINOL] |

More lines, now with the values behind:

| SMILES | IC50 [1] [nM] | IC50 [2] [nM] | Ki [3] [nM] | Ki [4] [nM] |
| --- | --- | --- | --- | --- |
| OC[C@H](OCc1ccccc1)[C@H](O)C[S+]1C[C@@H](O)[C@H](O)[C@H]1CO (single isomer, unassigned) | 320 | – | – | – |
| CCO[C@@H](CO)[C@H](O)C[S+]1C[C@@H](O)[C@H](O)[C@H]1CO (single isomer, unassigned) | 120 | 270 | – | – |
